ChEMBL document CHEMBL5653622 (Oncotarget, 2016)
pIC50: −log10 of the molar value. The source made the active and inactive calls. The calls are words filed in the database; no cut-off is given here.

What was measured:
[1] = Toxicity in CRTac:Ncr-Fox1 mouse xenografted with human HT-29 cells assessed as body weight at 12.5 mg/kg, po administered for 16 days in presence of gemcitabine relative to control; type: organism-based; conditions: in vivo, 384 h, time 16 day
[2] = Toxicity in Emu-Myc driven transgenic mouse transplant model of B-cell lymphoma assessed as reduction in weight of the inguinal lymph nodes at 150 mg/kg, po administered for 9 days; type: organism-based; conditions: in vivo, 216 h, time 9 day
[3] = Tmax in BALB/C mouse spleen at 10 mg/kg, iv by LC/MS-MS analysis; type: ADME, organism-based
[4] = target: Ribosomal protein S6 kinase alpha-3 (Homo sapiens, UniProt P51812); assay: Inhibition of human RSK2 at 10 uM in presence of ATP by radiometric kinase assay relative to control
[5] = system: Mus musculus; assay: In vivo inhibition of CHK1 in CRTac:Ncr-Fox1 athymic mouse xenografted with human Calu-6 cells assessed as enhanced phosphorylation of CHK1 on S345 at 150 mg/kg, po in presence of gemcitabine and carboplatin by Western blotting analysis; type: functional, organism-based
How it was run: (§1)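 Female CRTac:Ncr-Fox1(nu) athymic mice carried s.c. Calu6 xenografts. Tumors were taken 6h after the last inhibitor dose, lysed in CHAPS buffer, and immunoblotted with GAPDH as loading control.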

[6] = target: Cyclin-dependent kinase 1 (Homo sapiens) (UniProt P06493); assay: Inhibition of human CDK1 by DELFIA assay
[7] = target: Mitogen-activated protein kinase 3 (Homo sapiens) (UniProt P27361); assay: Inhibition of human ERK1 assessed as remaining activity at 10 uM in presence of ATP by radiometric kinase assay relative to control
[8] = target: Serine/threonine-protein kinase STK11 (Homo sapiens) (UniProt Q15831); assay: Inhibition of human LKB1 assessed as remaining activity at 10 uM in presence of ATP by radiometric kinase assay relative to control
[9] = target: Mitogen-activated protein kinase 15 (Homo sapiens, UniProt Q8TD08); assay: Inhibition of human ERK8 in presence of ATP by radiometric kinase assay
[10] = system: SW-620; assay: Induction of apoptosis in human SW620 cells assessed as increased in cleaved PARP in presence of gemcitabine by Western blotting analysis; type: functional, cell-based
[11] = AUC (0 to infinity) in BALB/C mouse spleen at 10 mg/kg, iv by LC/MS-MS analysis; type: ADME, organism-based
[12] = Plasma protein binding in nude mouse at 10 uM; type: ADME, cell-free
[13] = target: Interleukin-1 receptor-associated kinase 4 (Homo sapiens) (UniProt Q9NWZ3); assay: Inhibition of human IRAK4 assessed as remaining activity at 10 uM in presence of ATP by radiometric kinase assay relative to control
[14] = system: Mus musculus; assay: In vivo inhibition of total CHK1 in CRTac:Ncr-Fox1 athymic mouse xenografted with human Calu-6 cells at 150 mg/kg, po in presence of gemcitabine and carboplatin by Western blotting analysis; type: functional, organism-based; how it was run: as §1
[15] = target: Ribosomal protein S6 kinase alpha-1 (Homo sapiens, UniProt Q15418); assay: Inhibition of human RSK1 assessed as remaining activity at 10 uM in presence of ATP by radiometric kinase assay relative to control
[16] = target: MAP kinase-interacting serine/threonine-protein kinase 2 (Homo sapiens) (UniProt Q9HBH9); assay: Inhibition of human MNK2 assessed as remaining activity at 10 uM in presence of ATP by radiometric kinase assay relative to control
[17] = target: Serine/threonine-protein kinase Nek2 (Homo sapiens) (UniProt P51955); assay: Inhibition of human NEK2a assessed as remaining activity at 10 uM in presence of ATP by radiometric kinase assay relative to control
[18] = target: Fibroblast growth factor receptor 1 (Homo sapiens) (UniProt P11362); assay: Inhibition of human FGF-R1 assessed as remaining activity at 10 uM in presence of ATP by radiometric kinase assay relative to control
[19] = target: Tyrosine-protein kinase Lck (Homo sapiens) (UniProt P06239); assay: Inhibition of human Lck assessed as remaining activity at 10 uM in presence of ATP by radiometric kinase assay relative to control
[20] = target: Dual specificity testis-specific protein kinase 1 (Homo sapiens) (UniProt Q15569); assay: Inhibition of human TESK1 assessed as remaining activity at 10 uM in presence of ATP by radiometric kinase assay relative to control
[21] = Cmax in BALB/C mouse plasma at 10 mg/kg, po by LC/MS-MS analysis; type: ADME, organism-based
How it was run: (§2)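 Female BALB/c mice received a single 10mg/kg bolus i.v. or p.o. Plasma (and spleen homogenate) extracted with methanol containing internal standards. Concentrations were measured by LC/MS-MS and PK parameters calculated with modelling software.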

[22] = target: Homeodomain-interacting protein kinase 3 (Homo sapiens) (UniProt Q9H422); assay: Inhibition of human HIPK3 assessed as remaining activity at 10 uM in presence of ATP by radiometric kinase assay relative to control
[23] = Cmax in BALB/C mouse spleen at 10 mg/kg, iv by LC/MS-MS analysis; type: ADME, organism-based; how it was run: as §2
[24] = target: Tyrosine-protein kinase Yes (Homo sapiens) (UniProt P07947); assay: Inhibition of human YES1 assessed as remaining activity at 10 uM in presence of ATP by radiometric kinase assay relative to control
[25] = target: Serine/threonine-protein kinase BRSK1 (Homo sapiens, UniProt Q8TDC3); assay: Inhibition of human BRSK1 by FRET based Z-LYTE kinase assay
[26] = target: Tyrosine-protein kinase JAK2 (Homo sapiens) (UniProt O60674); assay: Inhibition of human JAK2 assessed as remaining activity at 10 uM in presence of ATP by radiometric kinase assay relative to control
[27] = Toxicity in Emu-Myc driven transgenic mouse transplant model of B-cell lymphoma assessed as reduction in weight of the mesenteric lymph nodes at 150 mg/kg, po administered for 9 days; type: organism-based; conditions: in vivo, 216 h, time 9 day
[28] = Toxicity in Emu-Myc driven transgenic mouse transplant model of B-cell lymphoma assessed as reduction in weight of bone marrow at 150 mg/kg, po administered for 9 days; type: organism-based; conditions: in vivo, 216 h, time 9 day
[29] = target: Serine/threonine-protein kinase N2 (Homo sapiens) (UniProt Q16513); assay: Inhibition of human PRK2 assessed as remaining activity at 10 uM in presence of ATP by radiometric kinase assay relative to control
[30] = target: Receptor-interacting serine/threonine-protein kinase 2 (Homo sapiens) (UniProt O43353); assay: Inhibition of human RIPK2 assessed as remaining activity at 10 uM in presence of ATP by radiometric kinase assay relative to control
[31] = target: Ephrin type-B receptor 4 (Homo sapiens) (UniProt P54760); assay: Inhibition of human EPH-B4 assessed as remaining activity at 10 uM in presence of ATP by radiometric kinase assay relative to control

Tyrosine-protein kinase JAK2 (Homo sapiens), sequence (O60674 whole entry): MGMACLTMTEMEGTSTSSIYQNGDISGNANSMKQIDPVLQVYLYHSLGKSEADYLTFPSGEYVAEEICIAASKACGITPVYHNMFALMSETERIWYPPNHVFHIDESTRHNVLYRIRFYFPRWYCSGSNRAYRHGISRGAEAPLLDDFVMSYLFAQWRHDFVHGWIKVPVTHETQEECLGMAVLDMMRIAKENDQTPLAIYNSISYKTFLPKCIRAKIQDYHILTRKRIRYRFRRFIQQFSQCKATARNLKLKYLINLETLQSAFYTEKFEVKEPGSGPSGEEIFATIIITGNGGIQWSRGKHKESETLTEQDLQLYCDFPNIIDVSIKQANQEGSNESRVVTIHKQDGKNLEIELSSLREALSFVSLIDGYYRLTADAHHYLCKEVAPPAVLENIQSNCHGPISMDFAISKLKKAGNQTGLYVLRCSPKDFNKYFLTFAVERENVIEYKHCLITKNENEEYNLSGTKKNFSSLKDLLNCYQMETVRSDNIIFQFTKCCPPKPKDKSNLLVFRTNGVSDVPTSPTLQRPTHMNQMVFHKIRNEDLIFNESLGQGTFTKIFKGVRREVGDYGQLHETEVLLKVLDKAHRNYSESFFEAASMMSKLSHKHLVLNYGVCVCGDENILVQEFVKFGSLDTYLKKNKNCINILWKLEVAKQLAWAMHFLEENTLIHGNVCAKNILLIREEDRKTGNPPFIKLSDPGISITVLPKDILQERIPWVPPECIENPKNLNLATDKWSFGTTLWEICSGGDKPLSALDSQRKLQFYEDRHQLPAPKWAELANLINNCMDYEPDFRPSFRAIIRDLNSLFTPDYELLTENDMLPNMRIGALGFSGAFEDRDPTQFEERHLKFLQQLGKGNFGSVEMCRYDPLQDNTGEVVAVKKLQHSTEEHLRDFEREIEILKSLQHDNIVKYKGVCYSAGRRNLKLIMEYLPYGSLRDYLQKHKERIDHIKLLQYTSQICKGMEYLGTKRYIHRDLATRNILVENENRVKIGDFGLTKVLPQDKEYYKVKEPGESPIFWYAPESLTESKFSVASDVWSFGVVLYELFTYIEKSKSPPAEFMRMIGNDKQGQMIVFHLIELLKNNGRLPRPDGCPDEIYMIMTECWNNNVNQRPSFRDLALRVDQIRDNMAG
Tyrosine-protein kinase Lck (Homo sapiens), sequence (P06239 2-509 limits assumed): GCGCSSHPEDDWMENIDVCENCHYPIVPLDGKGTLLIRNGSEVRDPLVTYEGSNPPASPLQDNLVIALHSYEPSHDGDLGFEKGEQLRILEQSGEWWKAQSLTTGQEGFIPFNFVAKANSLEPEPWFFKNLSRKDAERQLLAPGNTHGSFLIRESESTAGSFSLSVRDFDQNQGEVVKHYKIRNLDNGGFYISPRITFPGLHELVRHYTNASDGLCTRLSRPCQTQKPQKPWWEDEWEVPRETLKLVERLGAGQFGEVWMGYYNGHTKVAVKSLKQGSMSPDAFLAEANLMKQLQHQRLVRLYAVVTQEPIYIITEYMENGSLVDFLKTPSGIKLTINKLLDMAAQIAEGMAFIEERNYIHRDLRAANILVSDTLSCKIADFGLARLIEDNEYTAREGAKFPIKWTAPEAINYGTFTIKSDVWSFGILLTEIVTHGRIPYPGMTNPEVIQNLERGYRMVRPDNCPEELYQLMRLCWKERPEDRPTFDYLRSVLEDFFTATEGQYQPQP
Serine/threonine-protein kinase STK11 (Homo sapiens), sequence (Q15831 whole entry): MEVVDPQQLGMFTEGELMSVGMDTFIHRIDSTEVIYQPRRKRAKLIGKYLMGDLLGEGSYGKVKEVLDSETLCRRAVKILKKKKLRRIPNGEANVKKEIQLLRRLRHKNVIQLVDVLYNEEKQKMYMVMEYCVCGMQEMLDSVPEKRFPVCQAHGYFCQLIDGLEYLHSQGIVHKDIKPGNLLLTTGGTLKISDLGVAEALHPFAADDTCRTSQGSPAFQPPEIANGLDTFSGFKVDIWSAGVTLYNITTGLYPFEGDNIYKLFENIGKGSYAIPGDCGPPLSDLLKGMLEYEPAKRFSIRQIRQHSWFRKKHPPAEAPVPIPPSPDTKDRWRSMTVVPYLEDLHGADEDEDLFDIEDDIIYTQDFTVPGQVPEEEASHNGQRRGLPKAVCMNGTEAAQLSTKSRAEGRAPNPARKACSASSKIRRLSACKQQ
Ribosomal protein S6 kinase alpha-1, sequence (Q15418 whole entry): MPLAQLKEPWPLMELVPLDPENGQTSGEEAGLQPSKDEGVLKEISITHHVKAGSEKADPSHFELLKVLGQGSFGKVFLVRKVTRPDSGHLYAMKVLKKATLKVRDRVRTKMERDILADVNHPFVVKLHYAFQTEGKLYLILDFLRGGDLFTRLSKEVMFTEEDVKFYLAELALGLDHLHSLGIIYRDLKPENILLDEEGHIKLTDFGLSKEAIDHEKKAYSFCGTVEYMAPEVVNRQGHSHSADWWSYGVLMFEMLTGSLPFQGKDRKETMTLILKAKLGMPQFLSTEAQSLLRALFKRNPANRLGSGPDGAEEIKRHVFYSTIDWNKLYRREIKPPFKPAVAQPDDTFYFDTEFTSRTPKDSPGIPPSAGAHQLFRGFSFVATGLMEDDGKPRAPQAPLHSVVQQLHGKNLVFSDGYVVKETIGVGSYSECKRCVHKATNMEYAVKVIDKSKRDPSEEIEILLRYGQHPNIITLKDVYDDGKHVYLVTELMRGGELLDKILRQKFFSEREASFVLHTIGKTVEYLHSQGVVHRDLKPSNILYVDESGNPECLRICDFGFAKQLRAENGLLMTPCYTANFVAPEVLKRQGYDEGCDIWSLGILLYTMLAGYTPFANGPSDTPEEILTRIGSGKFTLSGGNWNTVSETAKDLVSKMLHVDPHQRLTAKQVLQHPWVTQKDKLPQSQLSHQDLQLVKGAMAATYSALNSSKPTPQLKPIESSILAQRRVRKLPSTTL
Ribosomal protein S6 kinase alpha-3, sequence (P51812 whole entry): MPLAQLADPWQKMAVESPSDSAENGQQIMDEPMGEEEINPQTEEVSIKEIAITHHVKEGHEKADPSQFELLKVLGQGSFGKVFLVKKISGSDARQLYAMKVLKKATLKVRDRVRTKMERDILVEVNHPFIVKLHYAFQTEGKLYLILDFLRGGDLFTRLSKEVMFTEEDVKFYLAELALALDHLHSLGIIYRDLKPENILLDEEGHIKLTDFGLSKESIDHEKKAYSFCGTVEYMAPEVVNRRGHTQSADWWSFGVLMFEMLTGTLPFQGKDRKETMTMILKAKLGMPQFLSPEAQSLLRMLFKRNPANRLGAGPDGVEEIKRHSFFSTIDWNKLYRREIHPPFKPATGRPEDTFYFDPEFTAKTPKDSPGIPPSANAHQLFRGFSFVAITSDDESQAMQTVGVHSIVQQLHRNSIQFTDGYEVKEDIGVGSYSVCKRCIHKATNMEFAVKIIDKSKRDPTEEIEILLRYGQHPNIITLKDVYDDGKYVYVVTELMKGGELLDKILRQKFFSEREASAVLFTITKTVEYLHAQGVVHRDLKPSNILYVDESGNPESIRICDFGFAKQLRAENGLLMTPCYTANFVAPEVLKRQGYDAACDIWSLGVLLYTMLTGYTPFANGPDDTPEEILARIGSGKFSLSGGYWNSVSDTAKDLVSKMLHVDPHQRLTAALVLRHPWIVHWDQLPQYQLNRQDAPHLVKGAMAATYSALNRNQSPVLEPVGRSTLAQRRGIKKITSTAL
Dual specificity testis-specific protein kinase 1 (Homo sapiens), sequence (Q15569 whole entry, looked up): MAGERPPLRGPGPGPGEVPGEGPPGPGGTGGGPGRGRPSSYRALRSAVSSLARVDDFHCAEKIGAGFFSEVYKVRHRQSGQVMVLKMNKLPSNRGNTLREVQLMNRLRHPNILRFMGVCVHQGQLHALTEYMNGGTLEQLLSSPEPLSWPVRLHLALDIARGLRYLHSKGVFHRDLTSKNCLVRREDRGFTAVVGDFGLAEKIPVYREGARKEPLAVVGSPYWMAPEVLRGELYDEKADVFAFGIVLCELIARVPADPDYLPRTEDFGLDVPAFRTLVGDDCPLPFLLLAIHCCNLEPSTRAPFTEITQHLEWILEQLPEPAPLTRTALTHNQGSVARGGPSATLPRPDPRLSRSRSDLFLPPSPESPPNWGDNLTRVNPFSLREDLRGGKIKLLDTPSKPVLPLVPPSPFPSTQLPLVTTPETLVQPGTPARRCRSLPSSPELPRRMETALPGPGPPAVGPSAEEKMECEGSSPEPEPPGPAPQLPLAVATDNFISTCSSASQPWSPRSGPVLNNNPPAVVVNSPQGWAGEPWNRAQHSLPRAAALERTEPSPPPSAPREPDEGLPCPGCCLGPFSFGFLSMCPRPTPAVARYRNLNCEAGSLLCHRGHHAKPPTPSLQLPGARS
Fibroblast growth factor receptor 1 (Homo sapiens), sequence (P11362 22-822 limits assumed): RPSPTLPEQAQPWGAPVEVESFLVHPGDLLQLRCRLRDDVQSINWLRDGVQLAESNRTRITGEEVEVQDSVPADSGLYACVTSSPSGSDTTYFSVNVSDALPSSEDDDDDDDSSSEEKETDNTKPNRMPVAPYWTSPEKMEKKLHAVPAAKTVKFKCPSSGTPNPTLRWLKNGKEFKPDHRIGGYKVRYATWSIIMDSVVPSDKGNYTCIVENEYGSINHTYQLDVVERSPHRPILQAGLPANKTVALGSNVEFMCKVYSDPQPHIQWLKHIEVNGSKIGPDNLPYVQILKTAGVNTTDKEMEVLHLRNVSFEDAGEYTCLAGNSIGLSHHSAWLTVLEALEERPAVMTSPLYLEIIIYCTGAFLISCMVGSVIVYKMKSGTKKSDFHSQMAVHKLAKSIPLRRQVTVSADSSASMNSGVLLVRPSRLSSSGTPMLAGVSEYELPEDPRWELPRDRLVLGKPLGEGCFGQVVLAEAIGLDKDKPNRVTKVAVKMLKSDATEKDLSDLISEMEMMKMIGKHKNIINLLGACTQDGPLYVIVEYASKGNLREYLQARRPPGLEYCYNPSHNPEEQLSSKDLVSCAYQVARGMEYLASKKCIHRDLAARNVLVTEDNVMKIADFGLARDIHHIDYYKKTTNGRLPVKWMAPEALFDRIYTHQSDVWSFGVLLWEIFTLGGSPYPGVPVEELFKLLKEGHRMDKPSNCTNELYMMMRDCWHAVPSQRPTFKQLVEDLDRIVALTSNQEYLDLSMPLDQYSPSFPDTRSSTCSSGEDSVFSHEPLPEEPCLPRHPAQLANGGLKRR

Structure (SMILES): N#Cc1cnc(Nc2cc(NC[C@H]3CNCCO3)c(C(F)(F)F)cn2)cn1 [SRA-737]
- Activity [1]: 97.5%
- Activity [2]: Toxic
- Tmax [3]: 30 min
- inhibition [4]: 81%
- Activity [5]: Active
- pIC50 [6]: 5.61
- Activity [7]: 75%
- Activity [8]: 44%
- pIC50 [9]: 6.89
- Activity [10]: Active
- AUC(0-inf) [11]: 262 µM·h
- PPB [12]: 75.6%
- Activity [13]: 73%
- inhibition [14]: Active
- Activity [15]: 7%
- Activity [16]: 75%
- Activity [17]: 96%
- Activity [18]: 33%
- Activity [19]: 78%
- Activity [20]: 101%
- Cmax [21]: 1.62 µM
- Activity [22]: 124%
- Cmax [23]: 44.7 µM
- Activity [24]: 65%
- pIC50 [25]: 5.78
- Activity [26]: 37%
- Activity [27]: Toxic
- Activity [28]: Toxic
- Activity [29]: 67%
- Activity [30]: 101%
- Activity [31]: 81%
